Laboratory results: ChEMBL document CHEMBL4364341, “Radiosensitization of Head and Neck Squamous Cell Carcinoma (HNSCC) by a Podophyllotoxin” (ACS Med Chem Lett, 2019)
Activity calls are given as the source filed them. The rule behind the calls is not given here.

How the values were obtained:
FaDu [1] = assay: Synergistic antiproliferative activity against human FADU cells assessed as reduction in cell viability at 1 uM preincubated for 1 hr followed by irradiation with 2.5 Gy IR and measured after 6 days by MTT assay relative to control; type: functional; conditions: light or radiation study
Method in brief: (§1)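 FaDu or SCC-25 cells were grown in DMEM with 10% FBS at 37 °C and 5% CO2. They were seeded at 1000 cells/well in 96-well plates for 24 h, then dosed with compound (fresh DMSO stock diluted in medium) or vehicle. After 1 h, X-rays were given with a sliding 5 mm lead shield, so one plate held 0, 2.5, 5 and 10 Gy columns. After 6 days, MTT (0.5 mg/mL, 45 min) was added, then DMSO, and A570 was read. Values were normalised to the unirradiated vehicle control. Fractional inhibition = 1 − surviving fraction.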

FaDu [2] = assay: Selectivity ratio of IC50 for antiproliferative activity against human FADU cells assessed as reduction in colony formation unit to IC50 for antiproliferative activity against human FADU cells assessed as reduction in colony formation unit followed by irradiation with 5 Gy IR; type: functional
SCC-25 [3] = assay: Antiproliferative activity against human SCC25 cells assessed as reduction in cell viability at 1 uM after 6 days by MTT assay relative to control; type: functional, cell-based; method in brief: as §1
SCC-25 [4] = assay: Synergistic induction of cell cycle arrest in human SCC25 cells assessed as decrease in accumulation at G0/G1 phase at 0.5 uM followed irradiation with 5Gy IR incubated for 24 hrs by propidium iodide staining based flow cytometry; type: functional
Method in brief: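 FaDu or SCC-25 cells, untreated, given 5 Gy IR, drug, or drug plus 5 Gy. Cell-cycle distribution by propidium iodide staining and flow cytometry at 6 h and 24 h after treatment. G0/G1, S and G2/M fractions compared with control by t test.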

FaDu [5] = assay: Synergistic antiproliferative activity against human FADU cells assessed as fractional inhibition at 0.005 uM preincubated for 1 hr followed by irradiation with 2.5 Gy IR and measured after 6 days by MTT assay (reference value: 0.131); type: functional; method in brief: as §1
FaDu [6] = assay: Synergistic antiproliferative activity against human FADU cells assessed as fractional inhibition at 5 uM preincubated for 1 hr followed by irradiation with 2.5 Gy IR and measured after 6 days by MTT assay (reference value: 0.131); type: functional; method in brief: as §1
FaDu [7] = assay: Synergistic antiproliferative activity against human FADU cells assessed as fractional inhibition at 0.005 uM preincubated for 1 hr followed by irradiation with 10 Gy IR and measured after 6 days by MTT assay (reference value: 0.388); type: functional; method in brief: as §1
FaDu [8] = assay: Synergistic antiproliferative activity against human FADU cells assessed as combination index at 0.005 uM preincubated for 1 hr followed by irradiation with 2.5 Gy IR and measured after 6 days by MTT assay; type: functional
Method in brief: (§2)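 Combination index was calculated by the Chou–Talalay median-effect method from the 6-day MTT viability data of the single-plate compound/X-ray (2.5, 5, 10 Gy) design. CI < 1 denotes synergy, CI = 1 additivity and CI > 1 antagonism.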

FaDu [9] = assay: Synergistic antiproliferative activity against human FADU cells assessed as combination index at 5 uM preincubated for 1 hr followed by irradiation with 2.5 Gy IR and measured after 6 days by MTT assay; type: functional; method in brief: as §2
FaDu [10] = assay: Synergistic antiproliferative activity against human FADU cells assessed as combination index at 0.005 uM preincubated for 1 hr followed by irradiation with 5 Gy IR and measured after 6 days by MTT assay; type: functional; method in brief: as §2
SCC-25 [11] = assay: Antiproliferative activity against human SCC25 cells assessed as fractional inhibition at 5 uM after 6 days in absence of irradiation by MTT assay; type: functional; method in brief: as §1
SCC-25 [12] = assay: Synergistic antiproliferative activity against human SCC25 cells assessed as fractional inhibition at 0.5 uM preincubated for 1 hr followed by irradiation with 10 Gy IR and measured after 6 days by MTT assay (reference value: 0.347); type: functional
Method in brief: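 SCC-25 cells seeded 1000/well in 96-well plates in DMEM/10% FBS and left 24 h. Drug or vehicle added, then after 1 h X-irradiated to 2.5, 5 or 10 Gy on one plate using a shifted lead shield. Plates incubated 6 days, then MTT (0.5 mg/mL, 45 min), DMSO solubilisation, absorbance at 570 nm. Fractional inhibition = 1 − fraction of surviving cells.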

SCC-25 [13] = assay: Synergistic antiproliferative activity against human SCC25 cells assessed as combination index at 0.005 uM preincubated for 1 hr followed by irradiation with 2.5 Gy IR and measured after 6 days by MTT assay; type: functional
Method in brief: (§3)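 SCC-25 cells grown in DMEM with 10% FBS at 37 °C, 5% CO2, seeded 1000 cells/well in 96-well plates and left 24 h. Drug in DMSO, diluted in complete medium, added 1 h before X-irradiation. A movable 5 mm lead shield gave 0, 2.5, 5 or 10 Gy on one plate. After 6 days, MTT readout at 570 nm. Combination index by Chou–Talalay from viability data.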

SCC-25 [14] = assay: Synergistic antiproliferative activity against human SCC25 cells assessed as combination index at 0.05 uM preincubated for 1 hr followed by irradiation with 2.5 Gy IR and measured after 6 days by MTT assay; type: functional; method in brief: as §3
SCC-25 [15] = assay: Synergistic antiproliferative activity against human SCC25 cells assessed as combination index at 5 uM preincubated for 1 hr followed by irradiation with 2.5 Gy IR and measured after 6 days by MTT assay; type: functional; method in brief: as §3
SCC-25 [16] = assay: Synergistic antiproliferative activity against human SCC25 cells assessed as combination index at 0.005 uM preincubated for 1 hr followed by irradiation with 5 Gy IR and measured after 6 days by MTT assay; type: functional; method in brief: as §3
SCC-25 [17] = assay: Synergistic antiproliferative activity against human SCC25 cells assessed as combination index at 0.5 uM preincubated for 1 hr followed by irradiation with 5 Gy IR and measured after 6 days by MTT assay; type: functional; method in brief: as §3
SCC-25 [18] = assay: Synergistic antiproliferative activity against human SCC25 cells assessed as combination index at 0.5 uM preincubated for 1 hr followed by irradiation with 10 Gy IR and measured after 6 days by MTT assay; type: functional; method in brief: as §3
SCC-25 [19] = assay: Induction of cell cycle arrest in human SCC25 cells at 0.5 uM by propidium iodide staining based flow cytometry; type: functional
Method in brief: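 Cell-cycle distribution was measured by propidium iodide staining and flow cytometry. Readings were taken 6 and 24 h after compound alone, 5 Gy IR alone, or the combination, against control.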

FaDu [20] = assay: Induction of cell cycle arrest in human FADU cells assessed as decrease in CDK1 at 0.5 uM incubated for 48 hrs by immunoblot analysis; type: functional, cell-based
Method in brief: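 FaDu cells received compound at 0.5 μM, 5 Gy IR, or both. After 48 h, lysates were immunoblotted for NRF2, cyclin B1, CDK1, Bax and Bcl-2. Membranes were then stripped and reprobed for β-actin as the loading control.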

SCC-25 [21] = assay: Synergistic induction of apoptosis in human SCC25 cells assessed as increase in caspase at 0.5 uM followed by irradiation with 5 Gy IR incubated for 48 hrs by luminescence based analysis; type: functional, cell-based
SCC-25 [22] = assay: Synergistic induction of apoptosis in human SCC25 cells at 0.5 uM followed irradiation with 5Gy IR by annexin V FITC and propidium iodide staining based flow cytometry; type: functional, cell-based; conditions: TDE = time-dependent effect
Method in brief: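 FaDu or SCC-25 cells, untreated, given 5 Gy IR, drug, or both. Apoptotic cells measured by annexin V flow cytometry 48 h after treatment. Percentage compared with control by t test.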

SMILES: COc1ccc2c(c1)N(CCO)C1=C(C(=O)OC1)C2c1ccccc1 (configuration not stated)
- inhibition at 1 µM (FaDu [1]): 30%
- Ratio IC50 (FaDu [2]): 13
- inhibition (SCC-25 [3]): inactive
- Activity (SCC-25 [4]): Active
- fractional inhibitory concentration index (FICI) (FaDu [5]): 0.236
- fractional inhibitory concentration index (FICI) (FaDu [6]): 0.501
- fractional inhibitory concentration index (FICI) (FaDu [7]): 0.346
- CI (FaDu [8]): 0.406
- CI (FaDu [9]): 1.225
- CI (FaDu [10]): 1.822
- fractional inhibitory concentration index (FICI) (SCC-25 [11]): 0.744
- fractional inhibitory concentration index (FICI) (SCC-25 [12]): 0.713
- CI (SCC-25 [13]): 1.216
- CI (SCC-25 [14]): 0.835
- CI (SCC-25 [15]): 1.244
- CI (SCC-25 [16]): 0.801
- CI (SCC-25 [17]): 0.395
- CI (SCC-25 [18]): 0.663
- Activity (SCC-25 [19]): inactive
- Activity (FaDu [20]): Active
- Activity (SCC-25 [21]): Active
- Activity (SCC-25 [22]): Tde
